Assay results from ChEMBL document CHEMBL4004815, “(-)-Neocaryachine, an Antiproliferative Pavine Alkaloid from Cryptocarya laevigata, Induces DNA Double-Strand Breaks” (J Nat Prod, 2017).
Active and inactive are the calls of the source. The rule behind the calls is not given here.

Legend:
[1] = test system: A549; assay: Antiproliferative activity against human A549 cells after 72 hrs by SRB assay; type: functional, cell-based; conditions: A549, 72 h
Method in brief: (§1)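 Cells seeded at 4000−12 000 per well, density set by the line's doubling time. Compounds were added in DMSO, at most 0.1% v/v. After 72 h exposure, attached cells were fixed with 10% TCA, stained with 0.04% SRB, and the dye was solubilised in 10 mM Tris base. KB-VIN was maintained in 100 nM VIN.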

[2] = test system: MDA-MB-231; assay: Antiproliferative activity against human MDA-MB-231 cells after 72 hrs by SRB assay; type: functional, cell-based; conditions: MDA-MB-231, 72 h; method in brief: as §1
[3] = test system: MCF7; assay: Antiproliferative activity against human MCF7 cells after 72 hrs by SRB assay; type: functional, cell-based; conditions: MCF7, 72 h
Method in brief: as §1, with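 “base. Absorbance read at 515 nm. IC50 is 50% reduction relative to untreated cells, averaged over at least three independent experiments in duplicate.” for “base.”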

[4] = test system: KB; assay: Antiproliferative activity against human KB cells after 72 hrs by SRB assay; type: functional, cell-based; method in brief: as §1
[5] = Antiproliferative activity against human KBVIN cells after 72 hrs by SRB assay; type: functional, cell-based
Method in brief: as §1, with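 “base. Absorbance read at 515 nm. IC50 is 50% reduction relative to untreated cells, averaged over at least three independent experiments in duplicate.” for “base.”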

[6] = test system: KBVIN; assay: Cell cycle arrest in human KBVIN cells assessed as accumulation at S phase at 20 uM after 24 to 48 hrs by propidium iodide staining-based flow cytometric method; type: functional
Method in brief: (§2)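 KB-VIN cells were seeded 24 h before dosing, then exposed for 24 or 48 h, with 0.1% DMSO as the vehicle control. DNA content was stained with propidium iodide and cell-cycle distribution (sub-G1, S, G2/M) analysed by flow cytometry. Experiments were repeated at least three times.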

[7] = test system: KBVIN; assay: Cell cycle arrest in human KBVIN cells assessed as increase in cell levels at sub G1 phase at 20 uM after 48 hrs by propidium iodide staining-based flow cytometric method; type: functional; method in brief: as §2
[8] = species: Homo sapiens; assay: Induction of DNA double strand breaks in human KBVIN cells assessed as increase in gamma-H2AX positive nuclei at 20 uM after 24 hrs by DAPI staining-based confocal fluorescence microscopic method; type: cell-based
Method in brief: (§3)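 KB-VIN cells on chamber slides were dosed 24 h after seeding and treated for 24 h, with 0.1% DMSO as control. Cells were fixed in ice-cold 4% paraformaldehyde/PBS and permeabilised with 0.5% Triton X-100. Staining used mouse anti-α-tubulin with FITC secondary, rabbit anti-γ-H2AX with Alexa Fluor 546 secondary, and DAPI for nuclei. Stacked confocal images were examined.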

[9] = species: Homo sapiens; assay: Induction of morphological changes of microtubule in human KBVIN cells at 20 uM after 24 hrs by DAPI staining-based confocal fluorescence microscopic method; type: cell-based; method in brief: as §3
[10] = test system: KBVIN; assay: Cell cycle arrest in human KBVIN cells at 0.3 uM after 24 hrs by propidium iodide staining-based flow cytometric method; type: functional
Method in brief: (§4)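 KB-VIN (P-gp-overexpressing MDR KB subline, maintained with 100 nM vincristine) seeded 24 h before treatment. Compound exposure 24 or 48 h, vehicle 0.1% DMSO; 5-FU and CA-4 (10 nM, 24 h) served as S and G2/M arrest controls. DNA content read by propidium iodide staining and flow cytometry. Experiments repeated at least three times.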

[11] = test system: KBVIN; assay: Cell cycle arrest in human KBVIN cells assessed as accumulation at sub-G1 phase at 0.3 uM after 48 hrs by propidium iodide staining-based flow cytometric method; type: functional; method in brief: as §4
[12] = test system: KBVIN; assay: Cell cycle arrest in human KBVIN cells assessed as accumulation at S phase at 3 to 10 uM after 24 to 48 hrs by propidium iodide staining-based flow cytometric method; type: functional; method in brief: as §4
[13] = species: Homo sapiens; assay: Induction of DNA double strand breaks in human KBVIN cells assessed as increase in gamma-H2AX positive nuclei after 24 hrs by DAPI staining-based confocal fluorescence microscopic method; type: cell-based
Method in brief: (§5)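 KB-VIN cells on chamber slides 24 h, then compound (0.3 and 3.0 µM) or 0.1% DMSO for 24 h. Fixed in ice-cold 4% paraformaldehyde/PBS, permeabilised with 0.5% Triton X-100. Stained with mouse anti-α-tubulin (FITC secondary), rabbit anti-γ-H2AX (Alexa Fluor 546 secondary) and DAPI. Imaged by confocal microscopy as stacked images.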

[14] = test system: KBVIN; assay: Induction of apoptosis in human KBVIN cells assessed as nuclear fragmentation at 0.3 to 3 uM after 24 hrs by DAPI staining-based confocal fluorescence microscopic method; type: functional, cell-based; method in brief: as §5
[15] = species: Homo sapiens; assay: Induction of morphological changes of microtubule in human KBVIN cells at 3 uM after 24 hrs by DAPI staining-based confocal fluorescence microscopic method; type: cell-based; method in brief: as §5

SMILES | IC50 [1] | IC50 [2] | IC50 [3] | IC50 [4] | IC50 [5] | Activity [6] | Activity [7] | Activity [8] | Activity [9] | Activity [10] | Activity [11] | Activity [12] | Activity [13] | Activity [14] | Activity [15]
CN1[C@H]2Cc3cc4c(cc3[C@@H]1Cc1cc3c(cc12)OCO3)OCO4 [ESCHOLTZINE] | 8.71 µM | 26.1 µM | 26.6 µM | 17 µM | 19.8 µM | inactive | Active | inactive | inactive |  |  |  |  |  | 
COc1cc2c(cc1O)[C@@H]1Cc3cc(OC)c(OC)cc3[C@H](C2)N1C | > 40 µM | > 40 µM | > 40 µM | > 40 µM | > 40 µM |  |  |  |  |  |  |  |  |  | 
CC(=O)O[C@H]1C(=O)[C@@]2(C)[C@H]([C@H](OC(=O)c3ccccc3)[C@]3(O)C[C@H](OC(=O)[C@H](O)[C@@H](NC(=O)c4ccccc4)c4ccccc4)C(C)=C1C3(C)C)[C@]1(OC(C)=O)CO[C@@H]1C[C@@H]2O [PACLITAXEL] |  |  | 0.0104 µM |  | 1.93 µM |  |  |  |  |  |  |  |  |  | 
COc1cc2c(cc1O)C[C@H]1c3cc4c(cc3C[C@@H]2N1C)OCO4 | 3.98 µM | 5.71 µM | 7.42 µM | 5.49 µM | 5.91 µM |  |  |  |  |  |  |  |  |  | 
COc1ccc2c(c1O)[C@@H]1Cc3cc4c(cc3[C@H](C2)N1C)OCO4 | 0.064 µM | 0.264 µM | 0.413 µM | 0.228 µM | 0.241 µM |  |  |  |  | inactive | Active | Active | Dose-dependent effect | Active | Active
C[N+]1([O-])[C@H]2Cc3cc4c(cc3[C@@H]1Cc1cc3c(cc12)OCO3)OCO4 (some centres not stated) | 29.3 µM | 41 µM | > 40 µM | 35.5 µM | > 40 µM |  |  |  |  |  |  |  |  |  | 
